The values that follow come from PubChem BioAssay AID624068 (Broad Institute, 2012).

Each structure is given as a SMILES string. Inconclusive results are not listed.

This test relates to S. cerevisiae W303 JC-1 mitochondrial potential, flow cytometry. Kind of test: JC-1 mitochondrial potential loss in yeast – flow cytometry, single point, dry powder, mechanism study for C. glabrata antifungal project (AID 624068). The following applies: at 1 µM; hits give high values. The essentials:
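Signal: JC-1 flow cytometry, 488 nm excitation; Test system: S. cerevisiae W303-1a yeast; Benchmarks: antimycin A 10 µM plus negative controls for calibration; Schedule: 90 min pre-growth at 30 °C, 4 h compound exposure.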

For `CCOC(=O)N1C(=O)C2(CCCCC2)N(c2ccc(C)cc2)C1=S`, the mitochondrial depolarization score is 27.8.
